Test results from ChEMBL document CHEMBL4196106, “From Naproxen Repurposing to Naproxen Analogues and Their Antiviral Activity against Influenza A Virus” (J Med Chem, 2018).
The source made the active and inactive calls. No cut-off for these calls is given here.

Experiments:
[1] = Binding affinity to biotin labelled Influenza A virus nucleoprotein by surface plasmon resonance analysis
MDCK = test: Inhibition of nucleoprotein/polymerase acidic protein (1 to 27 residues) interaction in Influenza A virus (A/WSN/1933 (H1N1)) infected in MDCK cells by Western blot analysis; type: cell-based
Procedure, shortened: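 MDCK cells were infected with A/WSN/33 at MOI 2 for 18 h and lysed in PBS with protease inhibitors and 0.5% NP40 by freezing; nucleic acids were not digested. Streptavidin beads loaded with 250 µM biotinylated PA(1-27) were incubated with the lysate 18 h at 4 °C, with or without compound. Bound NP was detected by anti-NP monoclonal western blot.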

Influenza A virus [2] = test: Stabilization of Influenza A virus nucleoprotein assessed as melting temperature at 5 to 15 uM measured for 5 mins
Procedure, shortened: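 Recombinant NP, over 80% monomeric, was used at 5–15 µM with compound at a 1:1 ratio in 20 mM Tris pH 7.4, 50 mM NaCl. Mean size was followed by dynamic light scattering (10 scans over 5 min per point) while heating at 1 °C/min up to 70–80 °C. Tm was taken from the maximum of the first-derivative curve, and analyses were done in triplicate.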

Influenza A virus [3] = test: Antiviral activity against pandemic Influenza A virus (A/Netherlands/602/09(H1N1)) infected in MDCK cells at MOI of 10^-3 assessed as decrease in viral load after 18 hrs by immunofluorescence analysis; type: functional, organism-based
[4] = Selectivity index, ratio of CC50 for MDCK cells to IC50 for Influenza A virus (A/WSN/1933(H1N1)) infected in MDCK cells at MOI of 10^-3 after 48 hrs; type: toxicity, cell-based; conditions: dog, read-out: Ratio CC50/IC50
[5] = Selectivity index, ratio of CC50 for MDCK cells to IC50 for Influenza A virus (A/WSN/1933(H1N1)) infected in MDCK cells at MOI of 2 after 18 hrs; type: toxicity, cell-based; conditions: dog, read-out: Ratio CC50/IC50
[6] = Selectivity index, ratio of CC50 for MDCK cells to IC50 for Influenza A virus (A/Udorn/1972 (H3N2)) infected in MDCK cells at MOI of 2 after 18 hrs; type: toxicity, cell-based; conditions: dog, read-out: Ratio CC50/IC50
[7] = Selectivity index, ratio of CC50 for MDCK cells to IC50 for pandemic Influenza A virus (A/Netherlands/602/09(H1N1)) infected in MDCK cells at MOI of 10^-3 after 18 hrs; type: toxicity, cell-based; conditions: dog, read-out: Ratio CC50/IC50
A549 = test: Downregulation of COX2 level in human A549 cells infected with Influenza A virus at MOI of 2 at 100 uM after 18 hrs in presence of gamma-ATP by immunofluorescence analysis; type: cell-based; conditions: a549, 18 h
Procedure, shortened: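 A549 cells were pretreated with compound for 30 min, then either infected with IAV at MOI 2 for 18 h or activated with 100 µM γ-ATP for 1 h with or without compound. Cells were fixed in 3% PFA and permeabilised with 0.1% triton. COX2 was immunostained overnight with a primary antibody and detected with an Alexa 647 secondary.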

[8] = Selectivity index, ratio of CC50 for human A549 cells to IC50 for Influenza A virus (A/Udorn/1972 (H3N2)) after 18 hrs; type: toxicity; conditions: read-out: Ratio CC50/IC50
Influenza A virus [9] = test: Antiviral activity against Influenza A virus (A/Udorn/1972 (H3N2)) infected in MDCK cells at MOI of 2 assessed as decrease in viral load after 18 hrs by immunofluorescence analysis; type: functional, organism-based
Procedure, shortened: (§1)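 MDCK or A549 cells, 0.32 x 10^6 per well, were held 24 h serum-free to 80% confluence and then infected at MOI 2. Compound (0.1–500 µM) or vehicle was added right after virus adsorption. At 18 h, viral NP was read by immunofluorescence and corrected for cell number by DAPI. Runs were in triplicate, repeated at least twice, and IC50 came from a dose-response fit.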

[10] = Safety index, ratio of compound CC50 to naproxen CC50 for MDCK cells by MTT assay; type: ADME, cell-based, Canis lupus familiaris; conditions: dog
Influenza A virus [11] = test: Antiviral activity against Influenza A virus (A/Udorn/1972 (H3N2)) infected in human A549 cells assessed as decrease in viral load after 18 hrs by immunofluorescence analysis; type: functional, organism-based; conditions: A549, 18 h; procedure, shortened: as §1
[12] = Binding affinity to Influenza A virus nucleoprotein by surface plasmon resonance analysis
Influenza A virus [13] = test: Antiviral activity against Influenza A virus (A/WSN/1933(H1N1)) infected in MDCK cells at MOI of 10^-3 assessed as decrease in viral load after 48 hrs by crystal violet staining-based plaque assay; type: functional, organism-based
Procedure, shortened: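 Serum-starved MDCK cells, 0.32 x 10^6 per well, were infected with A/WSN/33 at MOI 10^-3 (multi-cycle). Compound (0.1–500 µM) or vehicle was added immediately after adsorption. After 48 h, titres in clarified supernatant were read by plaque assay with crystal violet. Runs were in triplicate, repeated at least twice, and IC50 came from a dose-response fit.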

Influenza A virus [14] = test: Stabilization of Influenza A virus nucleoprotein assessed as melting temperature at 5 to 15 uM measured for 10 mins
[15] = Cytotoxicity against MDCK cells assessed as reduction in cell viability after 48 hrs by trypan blue staining based method; parameters: species or system Canis lupus familiaris; conditions: dog
Procedure, shortened: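 MDCK cells, 3.2 x 10^5 per well, were grown 24 h and then exposed to serial compound dilutions under the same conditions as the MTT test. At 48 h, cells were washed, trypsinised and stained with Trypan blue, and viable and dead cells were counted by phase-contrast microscopy.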

Influenza A virus [16] = test: Antiviral activity against Influenza A virus (A/WSN/1933(H1N1)) infected in MDCK cells at MOI of 2 assessed as decrease in viral load after 18 hrs by immunofluorescence analysis; type: functional, organism-based; procedure, shortened: as §1
Influenza A virus [17] = test: Antiviral activity against Influenza A virus (A/Puerto Rico/8/1934(H1N1)) infected in C57BL/6J mouse assessed as increase in mouse survival at 8 mg/mouse/day, ip qd treated up to day 2 starting at 5 to 10 mins post infection measured at day 12; type: functional, organism-based
Procedure, shortened: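 Intranasal A/PR/8/34 challenge at 500 PFU in female C57BL/6J mice, 5–6 weeks old, under ketamine/xylazine. Dosing was i.p. once daily on days 0, 1 and 2, starting 5–10 min post-inoculation; 1 mg/mouse is 50 mg/kg and 8 mg/mouse is 400 mg/kg. There were 10 mice per group, with saline vehicle. Survival and body weight were scored daily, with 20% weight loss as the mortality endpoint.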

Influenza A virus [18] = test: Antiviral activity against Influenza A virus (A/Puerto Rico/8/1934(H1N1)) infected in C57BL/6J mouse assessed as decrease in viral load in bronchoalveolar lavage at 8 mg/mouse/day, ip qd treated up to day 2 starting at 5 to 10 mins post infection relative to control; type: functional
Procedure, shortened: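 Female C57BL/6J mice, 5–6 weeks old, were anaesthetised with ketamine/xylazine (43/5 mg/kg) and inoculated intranasally with A/PR/8/34 at 500 PFU. Treatment was i.p. once daily on days 0, 1 and 2, starting 5–10 min after inoculation; 1 mg/mouse is 50 mg/kg and 8 mg/mouse is 400 mg/kg. BAL infectious titre was measured by plaque assay against saline-treated mice.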

Influenza A virus [19] = test: Antiviral activity against Influenza A virus (A/Puerto Rico/8/1934(H1N1)) infected in C57BL/6J mouse assessed as recovery of weight loss at 8 mg/mouse/day, ip qd […] starting at 5 to 10 mins post infection measured up to day 12; type: functional, organism-based

With `COc1ccc2cc(C(CC(=O)O)CC(=O)O)ccc2c1` the Ki [1] was 0.8 µM, the “inhibition (active/not active)” value (MDCK) was “inactive” and the Tm (Influenza A virus [2]) was 25 to 45 °C.
With `COc1ccc2cc(-c3c(C(=O)[O-])ccc(Oc4ccc(N)cc4)c3C(=O)[O-])ccc2c1.[Na+].[Na+]` the IC50 (Influenza A virus [3]) was 0.7 µM, the selectivity ratio at 48 h [4] was 9230 and the selectivity ratio at 18 h [5] was 923. The selectivity ratio at 18 h [6] was 923, the selectivity ratio at 18 h [7] was 17100 and the Activity (A549) was “Non-Toxic”. It also gave a selectivity ratio at 18 h [8] of 706, an IC50 (Influenza A virus [9]) of 13 µM and a selectivity ratio [10] of 10. It also gave an IC50 (Influenza A virus [11]) of 17 µM, a Ki [12] of 0.03 µM and an IC50 (Influenza A virus [13]) of 1.3 µM. For the same compound, the Tm (Influenza A virus [14]) was 48 °C, the “inhibition (active/not active)” value (MDCK) was “Active” and the CC50 at 48 h [15] was at least 10000 µM. It also gave an IC50 (Influenza A virus [16]) of 13 µM.
In the case of `CCOC(=O)C1=C[C@@H](OC(CC)CC)[C@H](NC(C)=O)[C@@H](N)C1` [OSELTAMIVIR], the Activity (Influenza A virus [17]) is reported as “Active”, the “fold change (FC)” value (Influenza A virus [18]) is reported as 260 and the Activity (Influenza A virus [19]) is reported as “inactive”.
